Results taken from article PMC12808237 (Nature Communications, 2025).
Blank lines part the entries; values can stand above or below the compound they belong to.

Assays:
[1] = biological target: T1, MITF(180-296) (Homo sapiens, UniProt O75030); assay: Isothermal titration calorimetry; assay type: binding; conditions: 25 °C, n = 2, mean ± SD
T1 sequence (O75030 300-403 limits assumed): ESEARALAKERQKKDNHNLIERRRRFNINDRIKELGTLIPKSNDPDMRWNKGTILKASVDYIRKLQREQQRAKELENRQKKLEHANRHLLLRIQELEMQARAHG
Procedure, shortened: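 Run at 25 °C in high-feedback mode. Buffer: 25 mM Tris-HCl pH 7.5, 150 mM NaCl, 10 mM L-arginine, 3 mM EDTA, 0.5 mM TCEP. Cell held 12 µM purified dimeric wild-type avi-tagged MITF(180-296), dialysed twice at 4 °C, with 2% DMSO. Syringe held 182–220 µM test compound diluted from DMSO. Duplicates were fitted with automatic baseline/integration; reported as mean ± SD.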

[2] = biological target: T2, MITF(180-296) (Homo sapiens, UniProt O75030); assay: Surface plasmon resonance; assay type: binding; conditions: 25 °C
T2 sequence (O75030 287-403): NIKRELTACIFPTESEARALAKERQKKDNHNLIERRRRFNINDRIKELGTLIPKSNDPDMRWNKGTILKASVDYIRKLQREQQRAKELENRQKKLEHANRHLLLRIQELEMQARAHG
Procedure, shortened: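 MITF(180-296), biotinylated via C-terminal Avi-tag, was captured on a streptavidin chip at 6 µg mL-1 to ~3000 RU. Run at 25 °C in 25 mM Tris-HCl pH 7.5, 150 mM NaCl, 0.05% Tween 20, 3 mM EDTA, 0.5 mM TCEP, 10 mM L-arginine, 3% DMSO. Test compound was injected as a 2- or 3-fold series at 60 µL min-1 (60 s association, 150 s dissociation). Double-referenced data were fitted globally to a 1:1 model for kon, koff and KD.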

[3] = biological target: MYC/MAX (Homo sapiens, UniProt P01106+P61244); assay: NMR chemical shift perturbation; assay type: binding
Chain of MYC/MAX (P01106 368-449): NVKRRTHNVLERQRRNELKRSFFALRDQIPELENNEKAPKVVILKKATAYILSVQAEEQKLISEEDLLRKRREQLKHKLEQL
Chain of MYC/MAX (P61244 22-102): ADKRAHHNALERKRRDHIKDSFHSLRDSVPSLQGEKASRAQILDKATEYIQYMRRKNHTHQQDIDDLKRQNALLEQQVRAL

[4] = biological target: T3, MITF(217-296) (Homo sapiens, UniProt O75030); assay: Protein-observed NMR titration; assay type: binding
T3 sequence (O75030 217-296 isoform O75030-9): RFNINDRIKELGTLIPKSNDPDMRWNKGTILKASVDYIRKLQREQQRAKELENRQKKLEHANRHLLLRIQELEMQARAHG

[5] = biological target: T3, MITF(217-296); assay: 19F NMR reporter assay; assay type: binding
[6] = tested on: MITF-dependent target genes; conditions: cited from earlier work
[7] = tested on: melanoma cell lines; conditions: cited from earlier work
[8] = tested on: MITF(180-296) A264C; assay: ITC with MITF variant A264C; assay type: binding, human; conditions: 25 °C
[9] = tested on: MITF(180-296) Q261A; assay: ITC with MITF variant Q261A; assay type: binding, human; conditions: 25 °C
[10] = tested on: MITF(180-296) R263A; assay: ITC with MITF variant R263A; assay type: binding, human; conditions: 25 °C
[11] = biological target: T1, MITF(180-296); assay: Nano differential scanning fluorimetry; assay type: binding; conditions: nanoDSF, compound at 50 μM
Procedure, shortened: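 Wild-type MITF(180-296) was spun 16,000 × g, 10 min, 4 °C, then used at 0.3 mg mL-1 final in 50 mM HEPES pH 8, 300 mM NaCl, 5% glycerol, 1 mM TCEP. Test compound 50 μM final, 3% DMSO; DMSO for apo. Shaken 30 min at RT and re-spun. Heated 20–95 °C at 0.5 °C min-1; 280 nm excitation, 330/350 nm emission. Duplicates.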

[12] = SPR KD,eq, equilibrium affinity
[13] = KD (MITF NMR KD), protein-observed NMR titration

ITC KD [1]: low-μM range | Kd [2, 12]: 4 µM | Kd [3]: > 200 µM
Compound: Cc1cc(C#CC2(O)CCCCC2)cc2c1cc(C(=O)O)n2-c1ccccc1 [compound 7]

Kd ([4]; KD, protein-observed NMR titrations): 1000 µM
Compound: O=C(O)c1cc2cc(F)ccc2n1-c1ccc(F)cc1 [compound 1]

ITC KD [1]: low-μM range | Kd [2, 12]: 8 µM | Ki [5]: 2.6 µM | improved binding affinity compared to compound 3 ([5]; Ki of 6 versus KD of 3): > 100 fold | Kd [3]: > 200 µM
Compound: O=C(O)c1cc2ccc(C#CC3(O)CCCCC3)cc2n1-c1ccccc1 [compound 6]

Kd ([1]; ITC KD): 0.47 ± 0.17 µM | -TΔS ([1]; ITC): 2.96 ± 2.08 kcal/mol | ΔG ([1]; ITC): -8.63 ± 0.21 kcal/mol | ΔH ([1]; ITC): -11.8 ± 1.55 kcal/mol | Kd [2, 12]: 1.9 µM | Kd ([2]; kinetic affinity constant (KD,kin), SPR, from kon and koff): 1.8 µM | thermal stabilization of MITF [11]: 3.4 °C
Compound: O=C(O)c1cc2ccc(C#CC3(O)CCCCC3)cc2n1-c1cccc(Cl)c1 [compound 8]
binding to MITF variant by ITC [8]: significant disruption of binding interactions | binding to MITF variant by ITC [9]: significant disruption of binding interactions | binding to MITF variant by ITC [10]: significant disruption of binding interactions

The remaining lines, values behind:

Compound: O=C(O)c1[nH]c2ccc(Cl)cc2c1-c1ccccc1 [compound 3]
Kd [4, 13]: 327 µM | ligand efficiency ([5]; from NMR affinities): 0.25

Compound: NS(=O)(=O)c1ccc(NC2=CC(=O)c3ccccc3C2=O)cc1 [ML329]
effect on MITF-dependent target genes [6]: induce downregulation of a subset of MITF-dependent target genes | effect on survival of melanoma cell lines [7]: negatively impact survival of melanoma cell lines

Compound: O=C(O)c1[nH]c2ccc(Cl)cc2c1-c1ccc(F)cc1 [compound 5]
Kd [4, 13]: 104 µM
